Compound activity: PubChem BioAssay, several laboratories
The sample as a whole holds a higher share of hits than the screen did.
CHOP inh = inhibitors of CHOP promoter induction, primary screen, cell-based, unfolded protein response, luciferase reporter. CHO-K1 CHOP-promoter luciferase, tunicamycin-induced, 15-18 h. inhibition, % at 10 µM. hit rate 3.8% among 220,000. AID 2732, 2010;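 active = compounds that reduced the stress-induced luciferase reporter signal by more than about 70% of percent inhibition, limit read from the data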;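 also: 0% = tunicamycin plus vehicle and 100% = wells without tunicamycin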
Dynein cargo inh = inhibitors of GR-EGFP nuclear translocation, primary screen, dynein cargo transport inhibitor project, imaging, high-content, 3617.4 mouse cells; test concentration mostly 20 µM; stimulated with dexamethasone, 1 µM; stronger effect = lower value; z-score, hits read low; hit rate 0.47% among 220,000;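 active = plate z-score of nuclear minus cytoplasmic receptor signal below a set negative limit, without overly bright fluorescence or cell loss, cut at about -3.5 in these data, passing the limit was not always enough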;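 also: z-score of nuclear minus cytoplasmic ring GR-EGFP intensity difference per well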
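Schedule: 48 h induction, then 1 h compound, then 30 min agonist, 37 °C. Buffer or medium: tetracycline-free induction medium containing charcoal-stripped FBS. Reagent: 1.0 µM final dexamethasone stimulus. Evaluation: nuclear versus cytoplasmic GR-EGFP signal, averaged per well. Signal: high-content fluorescence imaging after fixation.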
CHOP UPR activ = activators of apoptotic CHOP UPR arm, primary screen, cell-based, CHO-CHOP luciferase reporter, luminescence, uHTS; activation, % at 10 µM; hit rate 0.34% among 330,000; AID 449763, 2010; UPR activation; percent of tunicamycin response over DMSO baseline;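 active = at 10 µM dose, activation of 40% or more, normalized to positive control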;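 also: 100% = tunicamycin at 10 µg/mL and 0% = DMSO alone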
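Evaluation: % reporter activation, DMSO baseline versus tunicamycin full activation; System: CHO-CHOP luciferase reporter cell line; Input: 500 cells/well; Incubation: 6 h compound treatment, 37 °C; Measured by: Steady-Glo luciferase luminescence; Dosing: one dose, 10 µM in 0.5% DMSO; Buffer or medium: F12 medium, 10% FBS; Benchmarks: positive tunicamycin 10 µg/mL, negative DMSO alone.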
T cruzi inh = inhibitors of intracellular T. cruzi growth, primary screen, luminescence, NIH3T3 host cells. hit rate 1.4% among 300,000. AID 1885, 2009. inhibition, % (test concentration not listed). T. cruzi beta-gal in NIH3T3, 90 h;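 active = mean inhibition across valid replicates above about 55%, limit read from the data; inconclusive = mean below that limit but half or more replicates reach it; inactive = mean below it, under half of replicates reach it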;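 also: signal also drops with host cell toxicity which is not excluded here; 0% = plate median of DMSO wells and 100% = zero luminescence signal; higher percent means less beta-gal luminescence so fewer parasites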
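System: Mouse NIH/3T3 fibroblasts infected with β-gal-expressing T. cruzi Tulahuen C4 | Quantity: NIH/3T3 cells, 5,000 per well | Reagent: 5000 reporter trypomastigotes per well | Dosing: Compound pinned at 50 nL/well, DMSO | Schedule: 3 h host attachment, then at least 90 h co-culture | Detection: GalScreen luminescence, 60 min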
Lmaj promast = Leishmania major promastigote growth inhibition, primary screen; Leishmania major promastigotes, resazurin fluorescence viability; inhibition, % at 10 µM; hit rate 9% among 200,000; in the data active = inhibition above about 50%;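 also: promastigotes grown with compound for 44 hours at 28 °C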
UPR XBP1 act = activators of adaptive XBP1 UPR arm, primary screen, cell-based, CHO-XBP1 luciferase reporter, luminescence, uHTS | activation, % at 20 µM | IRE1-XBP1 UPR activation; percent of tunicamycin response, DMSO as zero | AID 463104, 2010 | hit rate 0.33% among 330,000;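 active = versus positive control, 20 µM dose yields 30% or more activation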;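 also: 100% = tunicamycin at 10 µg/mL and 0% = DMSO only wells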
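Material: CHO-XBP1 cells stably carrying IRE1-XBP1-driven luciferase reporter / Amount: 1000 cells per well / Compound: 20 µM, 1% DMSO / Times: 6 h treatment, 37 °C / Detection: luciferase luminescence / Measure: % activation of reporter signal versus tunicamycin and DMSO controls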
L major 1uM = Leishmania major promastigote growth inhibition, confirmation, 1 µM repeat of primary hits; L. major promastigote growth, resazurin fluorescence, 48 h; shares compounds with Lmaj promast; inhibition, % at 1 µM; hit rate 13% among 1,100;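 active = inhibition above about 50% in both repeat tests, limit read from the data; inconclusive = one repeat under the set limit, the other over it; inactive = both repeats under the set limit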
An asterisk follows results filed as active; ? = inconclusive; . = no result shown.

SMILES	CHOP inh	Dynein cargo inh	CHOP UPR activ	T cruzi inh	Lmaj promast	UPR XBP1 act	L major 1uM
Cc1ccc(-n2nc(-c3cccs3)cc2C(=O)NCC2CCCO2)c(C)c1 (stereo unspecified)	23.8	-0.398	1.1	15.1	92.1*	-0.2	-4.1
O=S(=O)(c1ccc(-c2csc(-c3cccnc3)n2)cc1)N1CCCCC1	58.7	0.0154	2.2	65.8*	78.3*	1.6	39.5
Cc1cccc(NC(=O)CN2C(=O)S/C(=C\c3cc(C)n(C)c3C)C2=O)c1	62.0	0.656	1.8	-2.9	3.7	-3.9	.
CCOC(=O)c1c(S(=O)(=O)Nc2ccc(C)cn2)c(C)n(C)c1C	.	.	0.4	-0.6	.	-5.5	.
CCc1ccc2[nH]c(=O)c(CN(CCCN3CCOCC3)C(=O)Nc3ccc(Cl)cc3)cc2c1	58.5	0.292	-1.1	20.4	79.0*	2.1	-21.3
COc1ccc(C2c3c(-c4ccccc4O)n[nH]c3C(=O)N2Cc2ccco2)cc1 (stereo unspecified)	41.7	0.578	1.9	-2.4	.	0.0	.
CC1=C(C(=O)OCCOC(C)C)C(c2cccnc2)C2=C(CCCC2=O)N1 (stereo unspecified)	27.1	-0.995	1.4	8.2	23.0	-3.2	.
CNc1ccccc1C(C)(C)c1cc(-c2cccc(Br)c2)no1	51.8	-0.11	-0.3	51.3	99.3*	-3.4	87.9*
Cc1ccc(NC(=O)CCn2c(=S)oc3ccccc32)cc1F	.	.	-1.6	1.8	.	-0.1	.
COc1ccc(C(O)(CCN2CCOCC2)c2ccccc2)cc1 (stereo unspecified)	.	.	-1.4	-10.0	.	0.6	.
COc1ccc(NC(=O)N(Cc2ccc(C)cc2)Cc2cccnc2)c(OC)c1	9.7	-0.568	-1.3	25.4	70.3*	-0.7	-2.9
CC(=O)Nc1ccc(NC(=O)CSc2nnc(C)c(=O)[nH]2)cc1	-12.8	0.555	1.5	-12.2	-5.4	0.7	.
CN1CCC(OC(=O)c2ccccc2Cl)CC1	-10.7	-0.139	-0.6	57.8*	75.8*	0.6	-1.3
Cc1ccc(OCC(O)CN2CCN(CC(O)COc3ccc(C)cc3)CC2)cc1 (stereo unspecified)	25.5	-0.945	1.7	-3.8	57.0*	0.4	-6.5
Cc1ccc(-n2ncc(C(=O)Nc3cc(Cl)ccc3Cl)c2C2CCNCC2)cc1	-13.4	-1.32	0.9	25.7	-6.8	5.8	.
CN(C)S(=O)(=O)c1cccc(N=c2scc(-c3ccc4c(c3)NC(=O)CO4)n2CC2CCCO2)c1 (stereo unspecified)	4.3	-0.05	1.4	3.9	95.9*	-3.8	-13.4
O=C(c1ccccc1)c1c2c(cc3sc4ccccc4[n+]13)-c1cccc3cccc-2c13	82.4*	1.28	.	.	100.4*	.	100.0*
O=C1c2cc(Br)ccc2N(Cc2ccc(Br)cc2)S(=O)(=O)C1c1cc(Cl)c(Cl)cc1[N+](=O)[O-] (stereo unspecified)	.	.	1.3	.	.	1.0	.
O=[N+]([O-])c1cc(Cl)ccc1-c1nc(-c2ccccc2)no1	41.4	0.939	.	4.3	89.5*	.	-20.7
Cc1ccc(-c2csc(=S)n2CC(=O)OCC(=O)NC(C)C(C)C)cc1 (stereo unspecified)	27.1	0.122	-1.0	19.3	63.6*	-1.2	-19.1
FC(F)(F)c1nc(-c2ccncc2)ncc1-c1nnnn1-c1ccccc1	28.9	-0.633	0.1	-0.2	60.7*	-1.6	11.2
COc1ccc(S(=O)(=O)Nc2cc(C)nn2-c2ccccc2)cc1	15.0	-1.68	2.6	4.7	-4.6	-4.8	.
